Screening results as filed in PubChem.
HCV core dimer: HCV core protein dimerization inhibition. TR-FRET GST/Flag-core106 dimerization, 1536-well. inhibition, % at 5 µM. AID 1899. 300,000 compounds, 0.33% hits;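 active = inhibition above the mean of all tested compounds plus 3 SD, set per screening campaign, cut at about 45% in these data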
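test system = GST/Flag-tagged HCV core106 proteins | probe or stimulus = Eu donor and XL665 acceptor anti-tag antibodies | times = compound-protein-antibody incubation 4 h at 22.5 °C | signal = TR-FRET, excitation 340 nm, emission 617 and 671 nm | measure = percent inhibition of core106 dimerization signal | controls = wells lacking GST-core106 and wells with excess unlabelled core106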
TbMetRS inhib: blocks T. brucei methionyl-tRNA synthetase activity. purified T. brucei MetRS, ATP depletion, Kinase-Glo luminescence. inhibition, % at 11.9 µM. 360,000 compounds, 0.4% hits;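 active = inhibition above a per-plate cutoff of the control wells' mean inhibition plus 3 SD, cut at about 5.5% in these data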;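 also: 0% = DMSO wells median and 100% = median of wells with control inhibitor compound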
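Measured by: Kinase-Glo luciferase luminescence reporting remaining unconsumed ATP. Material: purified T. brucei MetRS enzyme. Doses: 11.9 µM compound single dose, 0.9% DMSO. Medium: HEPES buffer containing pyrophosphatase, BSA, spermine, DTT. Times: 15 min preincubation, 2 h reaction, all 25 °C. Reagent: methionine, ATP and bulk E. coli tRNA.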
NadD block: NadD (S. aureus) enzyme inhibition | AID 602399 | 360,000 compounds, 0.78% hits | purified NadD enzyme, colorimetric absorbance read-out | inhibition, % at 20 µM; in the data active = inhibition above about 26%
Rce1 inh: inhibitors of yeast Ras-converting enzyme | Q03530 | yeast membranes, quenched prenylated peptide cleavage fluorescence | calls only | 290,000 compounds, 0.27% hits | AID 2563;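 active = fall in fluorescence gain of 50% or more versus controls, with final raw signal at or below 3038400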;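 also: plate controls were neutral control wells for no effect and wells lacking membranes for full effect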
Target sequence (Q03530 whole entry, looked up): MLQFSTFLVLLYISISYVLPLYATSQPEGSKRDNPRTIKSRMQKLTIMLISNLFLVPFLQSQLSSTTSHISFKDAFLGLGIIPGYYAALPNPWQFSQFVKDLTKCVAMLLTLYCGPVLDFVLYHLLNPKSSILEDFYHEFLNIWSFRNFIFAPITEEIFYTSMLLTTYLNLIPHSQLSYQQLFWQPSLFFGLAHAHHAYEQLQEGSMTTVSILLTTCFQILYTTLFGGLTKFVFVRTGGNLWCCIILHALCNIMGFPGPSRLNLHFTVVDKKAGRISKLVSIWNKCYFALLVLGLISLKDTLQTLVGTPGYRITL
Pemphigus Ab inh: inhibitors of pemphigus antibody binding to human desmoglein-3; DSG3-coupled beads, scFv-anti-DSG3-GFP binding, flow cytometry; hits give low values; binding (percent of control), % at 10 µM; 310,000 compounds, 0.48% hits; AID 588358;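 active = binding more than 3 SD below its plate's average and above zero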;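 also: hits lower antibody fragment binding to DSG3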
The depositor's hits bear a star; i = inactive; ? = inconclusive; nt = not tested or not shown; + = active, no number. This is a sample that favours compounds with a hit; in the whole collection about 1.9% have one here.

SMILES | HCV core dimer | TbMetRS inhib | NadD block | Rce1 inh | Pemphigus Ab inh
Cc1cccc(N=C2NC(=O)/C(=C/C=C/c3ccco3)S2)c1 | 19 | 0 | 32* | i | 114
Oc1ccc(/C=N/NC(=S)Nc2cccnc2)c(O)c1O | nt | 2 | 21 | i | 53*
c1ccc(CNc2nc(N3CCN(Cc4ccccc4)CC3)nc3ccccc23)cc1 | 1 | 0 | 9 | + | 120
CN(C)CCCn1c2c3ccccc3ccc2c2oc(=O)c3ccccc3c21 | nt | 0 | 3 | nt | 70*
CC(=O)c1cccc(S(=O)(=O)N2CCN(c3nc4cc(C)cc(C)c4cc3C#N)CC2)c1 | 70* | 0 | 25 | i | 74
CCOC(=O)c1[nH]c2ccc(C)cc2c1NC(=O)CN1CCCCC1 | -3 | -2 | 4 | i | 119
Cc1cc(C)n2c(SCC(=O)NC3CCCC(C)C3C)nnc2n1 (configuration not stated) | 38 | -1 | 9 | i | 99
O=C(CCCN1CCC(O)(c2ccc(Cl)cc2)CC1)c1ccc(F)cc1 | 2 | -1 | -7 | i | 53*
CCc1ccc(NC(=O)c2nc(S(=O)(=O)Cc3ccccc3)ncc2Cl)cc1 | 11 | 0 | -3 | i | 119
COc1ccc(Br)c(C(=O)NCCC(C)C)c1 | -4 | -1 | 2 | i | 101
O=C1SC(SCc2ccccc2)=N/C1=C\c1ccco1 | 4 | 0 | 15 | i | 99
NC(=O)NC(CC(=O)NCCc1ccc(S(N)(=O)=O)cc1)c1ccc(Cl)cc1 (configuration not stated) | -5 | -1 | -6 | i | 92
C=CCSc1nnc2nc3c(nn12)c1cc(C)ccc1n3CC=C | 25 | 0 | 12 | i | -30*
CCc1nn(CC(=O)NCCc2ccc(S(N)(=O)=O)cc2)c(=O)c2cc3sccc3n12 | 6 | 0 | 3 | i | 82*
CCCCCC(=O)Nc1cccc(C2=NOC3(C2)C[C@H](C(N)=O)N(C(=O)COc2ccc(Cl)cc2)C3)c1 (some centres not stated) | 12 | 0 | 5 | i | 102
Cc1ccc(/C([O-])=C(/C(=S)NCc2ccco2)[n+]2ccccc2)cc1 | 42 | nt | nt | i | nt
O=C(Nn1cnnc1)c1ccccc1F | -1 | 0 | -1 | i | 98
O=C(O)c1ccc(-c2nc(-c3ccccc3)c(-c3cccs3)[nH]2)cc1 | 14 | 0 | -6 | ? | 100
Cc1ccnn1CCC(=O)N1CCCC(Nc2ccc(F)c(F)c2)C1 (configuration not stated) | -6 | 0 | -4 | i | 0.9*
CN(C)CC(C)(C)CNC(=S)NCc1ccc2c(c1)OCO2 | -3 | -1 | 0 | + | nt
CCn1c(-c2csc3ccccc23)n[nH]c1=S | -10 | -1 | 1 | i | 94
CCOc1ccc(N=C2NC(=O)S/C2=C\c2ccc(N(C)C)cc2)cc1 | -9 | 0 | 37* | i | nt
CN(C)c1ncc(C2=C(Cl)C(=O)C(N3CCCC3)=C(Cl)C2=O)s1 | 84* | -1 | 25 | i | 96
CCc1nn2c(=O)cc(COc3ccc(/C=C4\C(=N)N5N=C(C)SC5=NC4=O)cc3)nc2s1 | 47* | 0 | 22 | i | 53
COc1ccc(CN(CC(=O)NCc2ccc3c(c2)OCO3)C(=O)c2csnn2)cc1 | -6 | 0 | 0 | i | nt
SMILES | HCV core dimer | TbMetRS inhib | NadD block | Rce1 inh | Pemphigus Ab inh
Cc1sc2ncnc(SCC(=O)NC(=O)NCc3ccco3)c2c1C | 50* | 0 | 9 | i | 95
Cc1nn(C)cc1C(C(=O)NC1CCCCC1)N(C(=O)Cc1cccs1)c1ccc(F)cc1 (configuration not stated) | 1 | 0 | 3 | i | -2.6*
NS(=O)(=O)c1ccc(N/C=C/C(=O)c2ccc(Br)cc2)cc1 | 5 | 0 | 5 | i | 93*
Cc1sc2nc(COC(=O)c3cccc(OC(F)F)c3)[nH]c(=O)c2c1C | -2 | 0 | -6 | i | 89
COc1ccc(/C=C(/CC(=O)Nc2ccccc2)c2nc3ccccc3s2)cc1 | 58* | -1 | 12 | i | 81
O=C(O)c1sccc1S(=O)(=O)N1CCCCC1 | nt | 0 | 3 | nt | 105
COc1ccc(N2CCN(Cc3nc4scc(-c5ccccc5)c4c(=O)[nH]3)CC2)cc1 | 6 | -2 | 4 | i | 49*
COc1ccc(OC)c(NC(=O)COC(=O)Cc2ccc(Br)cc2)c1 | 5 | 2 | -8 | i | 105
COc1ccc(-c2cccc([C@H]3[C@@H]4C=CC[C@@H](C)[C@@H]4C(=O)N3Cc3ccccc3)c2)cc1 | nt | 0 | -2 | nt | 101
COc1ccc(/C=N\NC(=O)c2ccccc2F)cc1COc1ccc(F)cc1 | 4 | -1 | -3 | i | 95
O=[N+]([O-])c1ccc(NN=Cc2ccco2)nc1 | nt | 0 | 1 | nt | 117
Cc1cccc(OCC(=O)NC(=S)Nc2ccc(S(=O)(=O)NC3CCCCC3)cc2)c1 | 19 | -1 | -6 | i | 63*
O=C(Nc1cccc2ncccc12)c1ccc(OCc2ccccc2)cc1 | 9 | 1 | -2 | i | 98
COc1ccccc1NC(=O)NC1(C(=O)N2CCOCC2)CCCCC1 | -14 | -1 | -3 | i | nt
C=CCN(CC=C)C(=O)c1ccccc1NC(=O)c1ccccc1C | 3 | -1 | 5 | i | 102
COc1ccc(-n2c(C)cc(/C=C/c3nc(O)c([N+](=O)[O-])c(=O)[nH]3)c2C)cc1 | 20 | 0 | 20 | i | 102
COc1ccc(N2CCN(C(=O)NCc3ccc(OC)c(Cl)c3)CC2)cc1 | 1 | 0 | -3 | i | 44*
Cc1nc2ccccc2nc1OCC(=O)Nc1ccc2ccccc2c1 | -2 | 0 | -2 | i | 65*
O=C(Nc1ccc(S(=O)(=O)N2CCCC2)cc1)C1COc2ccccc2O1 (configuration not stated) | -2 | 1 | -5 | i | 105
COc1cc2c(cc1NC(=O)C(C)N1CCN(S(=O)(=O)c3ccc(C)c(C)c3)CC1)oc1ccccc12 (configuration not stated) | 8 | -1 | 1 | i | 106
COc1ccc(-c2csc(NC(=S)NC(=O)c3cccs3)n2)cc1OC | nt | -1 | 8 | i | 102
